Experimental data taken from ChEMBL document CHEMBL4033621, “Design, synthesis and biological evaluation of new pyrazolyl-ureas and imidazopyrazolecarboxamides able to interfere with MAPK and PI3K upstream signaling involved in the angiogenesis” (Eur J Med Chem, 2017).
Active and inactive are the calls of the source. The rule behind the calls is not given here.

Experiments:
Homo sapiens [1] = species on record: Homo sapiens; experiment: Effect on VEGF-stimulated MAPK signaling pathway in HUVEC assessed as p38 MAPK phosphorylation level at 20 uM pretreated for 10 mins followed by VEGF stimulation and subsequent compound addition measured after 20 mins by Western blot analysis relative to control
In short: (§1)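 HUVEC grown to confluence in M199 with 10% FCS, ECGS, heparin, hydrocortisone, then starved ≥4 h in medium alone. Pre-incubated 10 min at 37°C with compound 20 µM in DMSO, then VEGF 50 ng/mL plus compound for 20 min. Lysates (30 µg) immunoblotted for phospho-ERK1/2, phospho-p38MAPK or phospho-Akt, with tubulin as loading control. ECL detection, densitometry. Results given relative to VEGF+DMSO on the same blot (100%), ≥2 independent experiments.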

Homo sapiens [2] = species on record: Homo sapiens; experiment: Effect on VEGF-stimulated PI3K signaling pathway in HUVEC assessed as AKT phosphorylation level at 20 uM pretreated for 10 mins followed by VEGF stimulation and subsequent compound addition measured after 20 mins by Western blot analysis relative to control; in short: as §1
HUVEC = experiment: Antimigratory activity against VEGF-stimulated HUVEC at 20 uM measured up to 15 hrs in presence of CMFDA probe by microscopy-based wound healing assay; format: functional, cell-based; conditions: Homo sapiens
In short: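 Confluent HUVEC (48 h growth) labelled with CMFDA (1:5000 of 10 mM stock), scratched with sterile tip, washed with PBS, then given VEGF 50 ng/mL plus compound 20 µM (DMSO control). Wounds imaged at 0 and 15 h by microscopy. Colonized area = area 0 h − area 15 h, expressed as percent of control set at 100%.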

Homo sapiens [3] = species on record: Homo sapiens; experiment: Effect on VEGF-stimulated MAPK signaling pathway in HUVEC assessed as ERK1/2 phosphorylation level at 20 uM pretreated for 10 mins followed by VEGF stimulation and subsequent compound addition measured after 20 mins by Western blot analysis relative to control; in short: as §1

Activity (Homo sapiens [1])	Activity (Homo sapiens [2])	Activity (Homo sapiens [3])	SMILES	Activity (HUVEC)
Active	Active	–	CC(C)(C)c1cc2n(n1)CC(c1ccccc1)N2C(=O)Nc1ccc(F)cc1 (stereo not given)	inactive
150%	-37%	-70%	CCOC(=O)c1cnn(CC(O)c2ccccc2)c1NC(=O)Nc1cccc(C(F)(F)F)c1 (stereo not given)	inactive
Active	Active	–	CCOC(=O)c1cc2n(n1)CC(c1ccccc1)N2C(=O)Nc1ccc(F)cc1 (stereo not given)	inactive
Active	–	Active	CC(C)(C)c1cc(NC(=O)Nc2cccc(C(F)(F)F)c2)n(CC(O)c2ccccc2)n1 (stereo not given)	inactive
180%	-29%	-59%	CCCC(O)Cn1ncc(C(=O)OCC)c1NC(=O)Nc1cccc(C(F)(F)F)c1 (stereo not given)	Active
200 to 300%	Active	83%	O=C(c1cnn2c1N(C(=O)Nc1cccc(C(F)(F)F)c1)C(c1ccccc1)C2)N1CCCCC1 (stereo not given)	inactive
Active	Active	-75%	CCOC(=O)c1cc2n(n1)CC(c1ccccc1)N2C(=O)Nc1cccc(C(F)(F)F)c1 (stereo not given)	inactive
Active	Active	–	CC(C)(C)c1cc2n(n1)CC(c1ccccc1)N2C(=O)Nc1cccc(F)c1 (stereo not given)	inactive
-74%	inactive	Active	CC(C)(C)c1cc(NC(=O)Nc2ccccc2F)n(CC(O)c2ccccc2)n1 (stereo not given)	inactive
Active	Active	–	CCOC(=O)c1cc2n(n1)CC(c1ccccc1)N2C(=O)Nc1cccc(F)c1 (stereo not given)	inactive
Active	Active	Active	CCOC(=O)c1cnn(CC(=O)c2ccccc2)c1NC(=O)Nc1cccc(C(F)(F)F)c1	inactive
199%	Active	Active	CC(C)(C)c1cc(NC(=O)Nc2cccc(F)c2)n(CC(O)c2ccccc2)n1 (stereo not given)	inactive
Active	96%	Active	CCOC(=O)c1cnn(CC(=O)c2ccccc2)c1NC(=O)Nc1ccc(F)cc1	inactive
97%	inactive	-89%	CCOC(=O)c1cc(NC(=O)Nc2ccccc2F)n(CC(O)c2ccccc2)n1 (stereo not given)	inactive
Active	63%	Active	CCOC(=O)c1cnn(CC(=O)c2ccccc2)c1NC(=O)Nc1cccc(F)c1	inactive
140%	Active	–	CC(C)(C)c1cc2n(n1)CC(c1ccccc1)N2C(=O)Nc1cccc(C(F)(F)F)c1 (stereo not given)	inactive
200 to 300%	Active	-26%	CCOC(=O)c1cnn2c1N(C(=O)Nc1cccc(C(F)(F)F)c1)C(c1ccccc1)C2 (stereo not given)	inactive
Active	Active	inactive	CCOC(=O)c1cnn(CC(O)CC)c1NC(=O)Nc1cccc(C(F)(F)F)c1 (stereo not given)	inactive
Active	inactive	inactive	CCOC(=O)c1cnn(CC(=O)c2ccccc2)c1NC(=O)Nc1ccccc1F	inactive
Active	Active	Active	CCOC(=O)c1cnn(CC(C)O)c1NC(=O)Nc1cccc(C(F)(F)F)c1 (stereo not given)	inactive
-61%	inactive	Active	CCOC(=O)c1cc(NC(=O)Nc2cccc(C(F)(F)F)c2)n(CC(O)c2ccccc2)n1 (stereo not given)	inactive
200 to 300%	Active	inactive	NC(=O)c1cnn2c1N(C(=O)Nc1cccc(C(F)(F)F)c1)C(c1ccccc1)C2 (stereo not given)	inactive
Active	inactive	–	CCOC(=O)c1cc2n(n1)CC(c1ccccc1)N2C(=O)Nc1ccccc1F (stereo not given)	inactive
Active	51%	Active	CCOC(=O)c1cc(NC(=O)Nc2cccc(F)c2)n(CC(O)c2ccccc2)n1 (stereo not given)	inactive
-70%	-83%	-67%	CC(C)(C)c1cc(NC(=O)Nc2ccc(F)cc2)n(CC(O)c2ccccc2)n1 (stereo not given)	inactive
Active	inactive	–	CC(C)(C)c1cc2n(n1)CC(c1ccccc1)N2C(=O)Nc1ccccc1F (stereo not given)	inactive
-81%	inactive	Active	CCOC(=O)c1cc(NC(=O)Nc2ccc(F)cc2)n(CC(O)c2ccccc2)n1 (stereo not given)	inactive
